# High-throughput results from PubChem.
# NPY2 pot ag = potentiates or activates human NPY-Y2 receptor. P49146. cells expressing NPY-Y2, potentiator/agonist read-out. activation, % at 3.6 µM. actives 0.45% (n = 220,000). AID 1359; in the data active = activation above about 27%;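 also: cells stimulated with NPY near EC25 plus isoproterenol at EC100; 0% = vehicle plus submaximal agonist and 100% = vehicle plus saturating agonist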
# NPY-Y1 PAM-ag = human NPY-Y1 potentiation or agonism, primary screen. P25929. NPY-Y1 expressing cells, potentiator/agonist activation. activation, % at 3.6 µM. actives 0.37% (n = 220,000). AID 1304; in the data active = activation above about 33%, passing the limit was not always enough;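 also: cells stimulated with NPY at EC10 then isoproterenol at EC100; 0% = low agonist plus stimulus and 100% = saturating agonist plus stimulus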
# Target sequence (P25929 whole entry, looked up): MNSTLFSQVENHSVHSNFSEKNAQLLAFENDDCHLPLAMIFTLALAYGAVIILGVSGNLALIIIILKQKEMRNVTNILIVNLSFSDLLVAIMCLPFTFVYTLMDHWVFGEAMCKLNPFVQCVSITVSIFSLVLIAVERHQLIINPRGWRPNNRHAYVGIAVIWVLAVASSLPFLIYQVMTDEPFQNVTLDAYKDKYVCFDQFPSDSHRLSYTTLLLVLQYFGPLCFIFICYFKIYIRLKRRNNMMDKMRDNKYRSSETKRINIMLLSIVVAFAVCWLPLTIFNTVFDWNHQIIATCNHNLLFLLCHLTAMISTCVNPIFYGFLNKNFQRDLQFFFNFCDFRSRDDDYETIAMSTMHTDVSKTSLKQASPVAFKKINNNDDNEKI
# NPY Y1 blocker = antagonists of human neuropeptide Y receptor Y1; P25929; HEK293-CNG Y1 cells, membrane potential fluorescence; NPY at EC95, then isoproterenol; inhibition, % at 3.6 µM; actives 1% (n = 200,000); AID 1040;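 active = inhibition above the campaign mean inhibition of all tested compounds plus 3 SD, cut at about 20% in these data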;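 also: 0% = DMSO wells given NPY plus isoproterenol and 100% = isoproterenol alone without NPY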
#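 Assay system: HEK293 Y1/CNG channel cell line; Doses: single compound dose of 3.6 µM, 0.4% DMSO; Timing: dye 3 h, compound 60 min room temperature, stimulation 45 min; Technique: Membrane-potential fluorescent dye readout; Measure: % inhibition of NPY effect.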
# S1P4 ag = agonists of human S1P4 receptor. S1P4-expressing cell line, agonist reporter assay. activation, % at 4.98 µM. actives 0.35% (n = 220,000). AID 1509; in the data active = activation above about 11%;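 also: 0% = DMSO vehicle and 100% = reference agonist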
# NPY-Y2 antag = antagonists of human neuropeptide Y receptor Y2. inhibition, % at 2.7 µM. NPY-Y2 expressing cells, antagonist mode. P49146. AID 793. actives 0.99% (n = 140,000); in the data active = inhibition above about 17%;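 also: 0% = vehicle with agonist challenge and 100% = reference antagonist with challenge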
# S1P4 antagonist = antagonists of human S1P4 receptor | O95977 | S1P4-expressing cells, antagonist mode, reporter read-out | inhibition, % at 4.98 µM | actives 0.26% (n = 220,000); in the data active = inhibition above about 29%;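 also: 0% = wells stimulated with agonist and 100% = vehicle wells without agonist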
# S1P4 agonist cf = confirmation of human S1P4 receptor agonists. shares compounds with S1P4 ag. S1P4 agonist cell-based reporter assay. activation, % at 4.98 µM. actives 7% (n = 740). AID 1523; in the data active = activation above about 12%;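 also: 0% = vehicle and 100% = full reference agonist response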
# S1P1 agonist = human S1P1 agonism as S1P4 agonist counter-screen; shares compounds with S1P4 ag; actives 4% (n = 740); activation, % at 4.98 µM; S1P1 agonist cell-based assay, activation; in the data active = activation above about 21%;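 also: 0% = vehicle wells and 100% = reference agonist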
# An asterisk follows results filed as active; . = no result shown. Compounds with a hit are over-represented: about 2.4% of the library has one in this group of screens.
SMILES,NPY2 pot ag,NPY-Y1 PAM-ag,NPY Y1 blocker,S1P4 ag,NPY-Y2 antag,S1P4 antagonist,S1P4 agonist cf,S1P1 agonist
CCn1c(=O)c2cc(C(=O)N(C)c3ccccc3F)sc2c2ccccc21,-33,-2,.,21*,.,-5,-2,-6
CC(C)c1csc(CN2CCN(Cc3ccc(F)c(F)c3)C(CCO)C2)n1 (centres undefined),-5,0,4,42*,.,-9,-2,-5
O=C1NC(=NCc2ccccc2)S/C1=C\c1ccccc1,-5,-21,4,-1,1,5,.,.
O=C(O)/C=C/C(=O)Nc1ccc(N2CCOCC2)nc1N1CCOCC1,0,0,.,0,.,-4,.,.
COc1ccc(-n2c(SCC(=O)Nc3cc(C)on3)nc3c(c2=O)SCC3)cc1,16,-2,-3,2,0,-98,.,.
COC(=O)CCCNc1ncccc1[N+](=O)[O-],7,21,7,48*,.,-16,-2,-4
Cc1nnc(SCC(=O)N2CCCC2)n(N)c1=O,0,19,2,3,.,-16,.,.
CCOC(=O)N1CCN(CC(O)COCc2ccc(OC)c(OC)c2)CC1 (centres undefined),-10,-34,-2,0,1,-9,.,.
CCCCNC(=O)CCn1c(=O)c2ccccc2n(Cc2ccc(F)cc2)c1=O,-8,-1,0,15*,1,-20,-2,1
NC(=O)CS(=O)(=O)c1ccc(Cl)cc1,3,-5,-1,25*,.,-10,-2,-3
Cc1cc(O)ccc1C1(c2ccc(O)cc2C)OC(=O)c2ccccc21,8,-4,1,2,5,-14,.,.
Cn1c(=O)oc2cc(S(=O)(=O)N3CCC(C(=O)NCCc4ccccc4)CC3)ccc21,8,3,.,14*,.,-6,-2,-7
Cc1ccc(/C=N/NC(=O)c2ccoc2C)o1,0,16,-1,0,2,-13,.,.
COc1ccc(/C=N/N2C(=N)SCC2=O)cc1,-19,-19,.,-1,.,6,.,.
CSc1ccccc1NC(=O)CN(C)Cc1cc(=O)n2ccsc2n1,-1,0,14,0,.,-3,.,.
COc1ccc(N2CC(C(=O)NCc3ccccc3)CC2=O)cc1 (centres undefined),12,-15,4,32*,2,-12,0,0
COc1cc(C(=O)Nc2cccc(-c3nc4ncccc4o3)c2C)cc(OC)c1OC,9,10,1,-2,-1,-10,.,.
Cc1cccc(CN(C(=S)Nc2c(C)cccc2C)c2cccnc2)c1,3,-6,9,18*,.,-25,-2,-9
Cc1ccc(S(=O)(=O)N2CC(=O)Nc3ccccc32)cc1,7,7,0,-2,0,0,.,.
N#Cc1nc(COc2ccccc2Cl)oc1N1CCCC1,-7,3,9,2,.,-6,.,.
COC(=O)c1c(-n2c(C)cc(C=O)c2C)sc2c1CCCC2,-9,14,1,12*,9,2,15*,-3
CCOCCCn1c(=S)[nH]c2cc(C(=O)NCCCN(CC)CC)ccc2c1=O,-11,-11,3,0,.,-8,.,.
CC(=O)N1CCN(C(=O)c2ccc(-n3c(C)ccc3C)cc2)CC1,4,-1,5,0,1,11,.,.
Cc1ccsc1/C=N\NC(=O)Cn1nnc2ccccc21,9,15,-1,28*,0,-9,-2,-6
CC(=O)c1ccc(Nc2c3c(nc4ccccc24)CCCC3)cc1,-28,4,.,27*,.,-21,-1,-2
SMILES,NPY2 pot ag,NPY-Y1 PAM-ag,NPY Y1 blocker,S1P4 ag,NPY-Y2 antag,S1P4 antagonist,S1P4 agonist cf,S1P1 agonist
O=C(NC(=O)c1c(Cl)cccc1Cl)Nc1ccc(Oc2cccnc2)nc1,15,10,.,0,.,3,.,.
COc1ccc(C(=O)Nc2nc3ccccc3s2)cc1OC,6,12,6,1,.,6,.,.
COc1cc(CNc2ccc(N3CCN(C(C)=O)CC3)cc2)ccc1OCc1ccc(F)cc1,5,2,-4,1,.,8,.,.
COc1cccc(-n2nc(C(C)=O)c(C#N)c2-c2ccco2)c1,-1,-22,8,38*,6,0,-2,-5
CC(C)N=c1scc(-c2ccco2)n1/N=C/c1ccc(O)c(O)c1,34*,50,-5,12*,-6,-25,22*,55*
O=C1CCCN1CCC1CCCCN1Cc1nc(-c2cnccn2)no1 (centres undefined),4,-12,-5,0,.,-31,.,.
COc1ccc(OC(C)C(=O)Nc2ccccc2C(F)(F)F)cc1 (centres undefined),9,-5,0,86*,0,-12,-3,1
Cc1oc(-c2cccc(Cl)c2)nc1CN1CCC(C(=O)NCc2ccco2)CC1,-5,-6,6,-3,3,2,.,.
COc1ccc(CNC(=O)C2CC(c3cccc(OC)c3)=NO2)cc1 (centres undefined),-32,-28,12,0,12,-7,.,.
C#CC(C)(CC)NC(=O)Cn1nnc(-c2cccc(C(F)(F)F)c2)n1 (centres undefined),-1,-1,-2,1,.,-6,.,.
CC/C(O)=C1\C(=O)CCCC1=NCc1nc2ccccc2[nH]1,-5,-22,7,209*,.,-10,-3,0
Cc1c(-c2cc(C(=O)O)on2)cnn1C,4,4,1,0,.,8,.,.
CCOC(=O)C1C(=O)N(C(=O)c2cncc(Br)c2)CC1c1ccccc1 (centres undefined),11,21,-9,20*,1,-8,-2,3
S=C(Nc1ccccc1)c1nc2ccccc2s1,-3,-12,-4,4,0,-17,.,.
COc1ccc(OCCSc2nc(-c3ccccc3)cc(=O)[nH]2)cc1,2,0,8,31*,.,-4,-2,-2
COc1ccc(F)cc1S(=O)(=O)n1nnc2ccccc21,-4,-2,8,74*,.,-5,-1,1
CC(=O)Nc1ccc(S(=O)(=O)N2CCC(=O)Nc3ccccc32)cc1,1,9,5,16*,.,-67,-3,-4
O=C(N/N=C/c1cn(-c2cccs2)nc1-c1ccccc1)c1ccccc1Br,-4,11,0,11*,1,1,-2,1
Cc1ccc(C2=NN3C(C(=O)c4ccccc4)Oc4ccccc4C3C2)cc1 (centres undefined),-19,-6,-6,0,4,-8,.,.
CC(C)CCOP(=O)(c1ccccc1)c1ccccc1,4,8,13,58*,6,-21,-1,2
Cc1ccc(C(=O)CSc2cnc3ccccc3n2)cc1C,-12,-21,20,0,12,-19,.,.
O=C(Nc1ccc2c(c1)OCCO2)N1CCN(Cc2ccccc2)CC1,3,12,0,2,.,1,.,.
